The results in this text go back to ChEMBL document CHEMBL3414543, “Novel series of benzoquinones with high potency against 5-lipoxygenase in human polymorphonuclear leukocytes” (Eur J Med Chem, 2015).

Molecules are shown by their SMILES.

For assay [1], the target named is T1, Polyunsaturated fatty acid 5-lipoxygenase (Homo sapiens, UniProt P09917).
T1 sequence (P09917 whole entry): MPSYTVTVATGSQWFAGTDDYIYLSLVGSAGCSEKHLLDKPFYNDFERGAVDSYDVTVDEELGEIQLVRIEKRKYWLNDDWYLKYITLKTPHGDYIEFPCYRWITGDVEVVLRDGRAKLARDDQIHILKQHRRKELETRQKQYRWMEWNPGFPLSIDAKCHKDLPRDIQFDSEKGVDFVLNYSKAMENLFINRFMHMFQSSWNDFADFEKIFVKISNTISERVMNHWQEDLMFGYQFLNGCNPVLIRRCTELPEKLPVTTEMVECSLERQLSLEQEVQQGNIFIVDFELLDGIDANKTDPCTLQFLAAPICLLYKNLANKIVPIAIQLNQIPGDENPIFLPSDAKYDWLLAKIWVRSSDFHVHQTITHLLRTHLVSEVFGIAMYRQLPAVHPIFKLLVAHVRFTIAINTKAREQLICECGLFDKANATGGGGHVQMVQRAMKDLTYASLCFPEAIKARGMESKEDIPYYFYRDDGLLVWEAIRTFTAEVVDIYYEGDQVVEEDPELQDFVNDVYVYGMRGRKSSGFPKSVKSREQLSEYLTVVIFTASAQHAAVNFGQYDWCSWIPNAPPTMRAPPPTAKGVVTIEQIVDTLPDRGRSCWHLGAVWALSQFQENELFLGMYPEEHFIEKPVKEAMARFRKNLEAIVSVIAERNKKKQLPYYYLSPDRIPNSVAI
Description: Inhibition of 5-LOX in A23187-stimulated human blood PMNL assessed as reduction in lipoxygenase products formation in presence of arachidonic acid pre-incubated for 15 mins followed by stimulation with A23187 for 10 mins by RP-HPLC based cell based assay. An outline of the steps:
(§1)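 Human PMNL (5 × 10⁶ in 1 ml PBS pH 7.4, 1 mg/ml glucose, 1 mM CaCl₂), preincubated 15 min at 37 °C with compound or 0.1% DMSO, then stimulated 10 min at 37 °C with A23187, with or without AA. 5-LO products measured. Values are mean ± S.E. of 3–4 independent experiments. IC₅₀ read graphically from 4–5 concentrations.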

In assay [2] the target is T1, Polyunsaturated fatty acid 5-lipoxygenase. Description: Inhibition of human recombinant 5-LOX expressed in Escherichia coli BL21 incubated for 10 mins in presence of arachidonic acid by RP-HPLC based cell-free assay. An outline of the steps: (§2)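 Recombinant human 5-LO, semi-purified from a 40,000 × g lysate supernatant on ATP-agarose, diluted in ice-cold PBS with 1 mM EDTA and 1 mM ATP. Preincubated 10 min at 4 °C with compound or 0.1% DMSO, warmed 30 s at 37 °C, then started with 2 mM CaCl₂ plus 20 µM AA. Reaction 10 min at 37 °C, stopped with cold methanol, products by RP-HPLC. IC₅₀ from 4–5 concentrations.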

For assay [3], the target named is T2, Polyunsaturated fatty acid lipoxygenase ALOX12 (Homo sapiens) (UniProt P18054).
T2 sequence (whole entry): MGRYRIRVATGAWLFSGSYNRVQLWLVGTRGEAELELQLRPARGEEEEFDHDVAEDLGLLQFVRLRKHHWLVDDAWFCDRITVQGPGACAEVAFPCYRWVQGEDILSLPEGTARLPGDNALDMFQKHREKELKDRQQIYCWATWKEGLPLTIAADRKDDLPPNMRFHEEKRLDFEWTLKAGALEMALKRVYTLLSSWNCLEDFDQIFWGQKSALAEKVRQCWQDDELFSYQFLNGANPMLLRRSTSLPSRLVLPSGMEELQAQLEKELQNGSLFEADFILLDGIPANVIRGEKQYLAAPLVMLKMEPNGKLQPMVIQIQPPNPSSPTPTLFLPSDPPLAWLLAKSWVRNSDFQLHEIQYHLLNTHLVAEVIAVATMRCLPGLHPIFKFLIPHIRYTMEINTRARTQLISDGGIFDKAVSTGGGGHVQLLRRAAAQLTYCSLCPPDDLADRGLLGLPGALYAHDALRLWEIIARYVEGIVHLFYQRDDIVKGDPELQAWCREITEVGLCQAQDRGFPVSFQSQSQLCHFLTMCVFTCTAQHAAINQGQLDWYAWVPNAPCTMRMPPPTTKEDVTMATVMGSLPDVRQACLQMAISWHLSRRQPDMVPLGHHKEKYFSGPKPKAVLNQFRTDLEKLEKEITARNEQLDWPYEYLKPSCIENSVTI
In words: Inhibition of 12-LOX in human blood PMNL assessed as remaining activity by measuring 12-HETE synthesis at 10 uM. The method in brief:
(§3)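 PMNL isolated from heparinized blood of fasted healthy donors by dextran sedimentation and Nycoprep centrifugation, with hypotonic lysis of erythrocytes. Cells at 5 × 10⁶ in 1 ml PBS pH 7.4 with 1 mg/ml glucose and 1 mM CaCl₂, preincubated 15 min at 37 °C with compound or 0.1% DMSO vehicle, then stimulated 10 min at 37 °C. 12-HETE or 15-HETE formation measured.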

The target of assay [4] is T1, Polyunsaturated fatty acid 5-lipoxygenase. Description: Inhibition of 5-LOX in A23187-stimulated human blood PMNL assessed as reduction in lipoxygenase products formation pre-incubated for 15 mins followed by stimulation with A23187 for 10 mins by RP-HPLC based cell based assay. The method in brief: as §1
Assay [5] concerns the target T3, Polyunsaturated fatty acid lipoxygenase ALOX15 (Homo sapiens) (UniProt P16050).
T3 sequence (whole entry): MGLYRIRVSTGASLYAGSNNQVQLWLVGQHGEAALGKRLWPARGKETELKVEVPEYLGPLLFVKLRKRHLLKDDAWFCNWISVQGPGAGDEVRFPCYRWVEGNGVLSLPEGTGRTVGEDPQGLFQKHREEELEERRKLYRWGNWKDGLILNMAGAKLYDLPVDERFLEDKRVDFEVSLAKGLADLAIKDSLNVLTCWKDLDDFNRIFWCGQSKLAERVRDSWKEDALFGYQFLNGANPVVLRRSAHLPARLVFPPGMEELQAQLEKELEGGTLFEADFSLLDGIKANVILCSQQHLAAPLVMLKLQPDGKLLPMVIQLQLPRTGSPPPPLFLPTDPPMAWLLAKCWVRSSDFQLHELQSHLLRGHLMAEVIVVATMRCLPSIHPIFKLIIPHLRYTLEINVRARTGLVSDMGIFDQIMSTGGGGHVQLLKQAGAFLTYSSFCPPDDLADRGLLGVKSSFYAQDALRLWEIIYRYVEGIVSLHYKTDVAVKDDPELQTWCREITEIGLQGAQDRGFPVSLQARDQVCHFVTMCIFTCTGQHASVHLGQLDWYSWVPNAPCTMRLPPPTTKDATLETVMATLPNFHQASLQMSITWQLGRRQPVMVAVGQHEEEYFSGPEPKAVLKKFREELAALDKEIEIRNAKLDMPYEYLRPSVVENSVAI
In words: Inhibition of 15-LOX-1 in human blood PMNL assessed as remaining activity by measuring 15-HETE synthesis at 10 uM. An outline of the steps: as §3

The target in assay [6] is T4, Polyunsaturated fatty acid 5-lipoxygenase (Homo sapiens) (UniProt P09917).
T4 sequence (whole entry): T1 sequence (P09917 whole entry)
In words: Inhibition of human recombinant 5-LOX expressed in Escherichia coli BL21 assessed as remaining activity at 10 uM incubated for 10 mins in presence of arachidonic acid by RP-HPLC based cell-free assay. An outline of the steps:
as §2

The target in assay [7] is T1, Polyunsaturated fatty acid 5-lipoxygenase. Description: Inhibition of human 5-LOX by intact cell based assay.
The target is the same in assay [8]. Description: Inhibition of human 5-LOX by cell free assay.
Assay [9] deals with T4, Polyunsaturated fatty acid 5-lipoxygenase (Homo sapiens). In words: Potency index, ratio of IC50 for human 5-LOX by intact cell based assay to IC50 for human 5-LOX by cell free assay.
The species entered for assay [10] is Homo sapiens. In words: Selectivity index, ratio of inhibition for 12-LOX in human blood PMNL to IC50 for 5-LOX in human blood PMNL.
For assay [11], the species on record is Homo sapiens. Description: Selectivity index, ratio of inhibition for […] in human blood PMNL to IC50 for 5-LOX in human blood PMNL.
The target in assay [12] is T4, Polyunsaturated fatty acid 5-lipoxygenase (Homo sapiens). Description: Inhibition of 5-LOX in A23187-stimulated human blood PMNL assessed as remaining activity by measuring lipoxygenase products formation at 10 uM in presence of arachidonic acid pre-incubated for 15 mins followed by stimulation with A23187 for 10 mins by RP-HPLC based cell based assay. The method in brief:
as §1

The target is the same in assay [13]. Description: Inhibition of 5-LOX in A23187-stimulated human blood PMNL assessed as remaining activity by measuring lipoxygenase products formation at 10 uM pre-incubated for 15 mins followed by stimulation with A23187 for 10 mins by RP-HPLC based cell based assay. An outline of the steps:
as §1

Regarding `CCCCC1=C(OC)C(OC)=CC(=O)C1=O`, the half-inhibitory concentration (IC50) in assay [1] was 5100 nM; in assay [2] it was over 10000 nM; in assay [4], 2200 nM. In addition, the Activity in assay [3] came out at 85.8%; in assay [5], 129%; in assay [6], 82.9%.

Take `CCCCCCCCCCCCCCCCC1=C(O)C(=O)C=C(OC)C1=O`: the 50% inhibitory concentration (IC50) in [1] is 1100 nM; in assay [2], over 10000 nM; in [4], 1000 nM. The Activity in assay [3] turned out to be 138%; in [5], 119%; in [6] it was 60.1%.

`CCCCCCCCCCCC1=C(O)C(=O)C=C(O)C1=O` [EMBELIN]: the concentration for half-maximal inhibition (IC50) worked out at 3500 nM in [1]; 800 nM in assay [7]; 60 nM in assay [8]; 60 nM in [2]; 1700 nM in assay [4]. The Activity stood at 74.9% in assay [3] and 91.5% in [5]. The Ratio IC50 in assay [9] came to 13.

Turning to `CCCCCCCCCCCC1=C(OC)C(OC)=CC(=O)C1=O`, the results for the 50% inhibitory concentration (IC50) in [1], in assay [2] and in assay [4] were 100 nM, 90 nM and 60 nM, respectively. Moreover, the figures for the Activity in assay [3] and in [5] were 236% and 105%, respectively. Besides, the Selectivity Index in assay [10] and in assay [11] was over 66 throughout.

With `CCCCCCCCCCC1=C(OC)C(OC)=CC(=O)C1=O`, the concentration for half-maximal inhibition (IC50) in [1] was determined as 70 nM; in [2], 130 nM; in [4], 40 nM. Also, the Activity was 133% in assay [3] and 148% in [5]. Further, the Selectivity Index in assay [10] and in assay [11] was over 66 each time.

Take `COC1=CC(=O)C(O)=C(C/C=C(\C)CCC=C(C)C)C1=O`: the half-maximal inhibitory concentration (IC50) in assay [1] is over 10000 nM; in assay [2], over 10000 nM; in [4], 4100 nM. In addition, the Activity stood at 65.9% in assay [12], 101% in assay [3], 112% in assay [5] and 73.6% in [6].

As for `CCCCC1=C(O)C(=O)C=C(OC)C1=O`, the IC50 in [1], in assay [2] and in assay [4] was over 10000 nM each time. For the same molecule, the Activity came out at 95.7% in [12]; 91.2% in assay [3]; 86% in [13]; 112% in assay [5]; 70.5% in [6].

Consider `CCCCCCCCCCCCC1=C(OC)C(OC)=CC(=O)C1=O`, for which the IC50 in assay [1] is 150 nM; in assay [2], 130 nM; in assay [4], 29 nM. For the same molecule, the figures for the Activity in [3] and in assay [5] were 135% and 133%, respectively. The Selectivity Index in assay [10] and in assay [11] was over 66 each time.

Turning to `CCCCCCC1=C(O)C(=O)C=C(OC)C1=O`, the concentration for half-maximal inhibition (IC50) in assay [1], in assay [2] and in [4] was over 10000 nM in each case. Also, the Activity in assay [12] amounted to 64.1%; in assay [3], 44.5%; in assay [13], 68.9%; in [5], 65.8%; in [6], 71.1%.

Regarding `CCCCC1=C(O)C(=O)C=C(O)C1=O`, the IC50 in [1], in [2] and in assay [4] was over 10000 nM throughout. Moreover, the Activity in assay [12] was 92.8%; in assay [3] it was 93.3%; in assay [13], 93.5%; in assay [5], 82.3%; in assay [6] it was 65.4%.

Turning to `CCCCCCCCC1=C(O)C(=O)C=C(OC)C1=O`, the IC50 is over 10000 nM in assay [1], 3000 nM in assay [2] and over 10000 nM in assay [4]. Further, the Activity stood at 72.9% in assay [12], 86.8% in [3], 73.5% in [13] and 105% in assay [5].

For `CCCCCCCCCCCCCC1=C(OC)C(OC)=CC(=O)C1=O`, the IC50 is 50 nM in assay [1], 80 nM in assay [2] and 120 nM in assay [4]. For the same molecule, the values for the Activity in assay [3] and in assay [5] were 78.5% and 137%, respectively. Also, the Selectivity Index in [10] and in [11] was over 66 each time.
